≈ marks a conversion by molar mass, not a printed value.
Assays:
[1] = system: Mycobacterium tuberculosis; experiment: Antimycobacterial activity against Mycobacterium tuberculosis H37Rv ATCC 27294 assessed as parasite growth inhibition after 28 days by agar dilution method; format: functional; conditions: H37Rv ATCC 27294, 672 h
Procedure, shortened: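 Agar dilution in Middlebrook 7H11 with OADC; two-fold dilutions 50.0 to 0.4 µg/mL. Inoculum from fresh 7H11 slants, adjusted to 1 mg/mL wet weight in 0.05% Tween 80 saline, diluted 10-2 to 107 cfu/mL; 5 µL spotted per tube. Incubated 37 °C, read at 28 days. MIC = lowest concentration giving complete growth inhibition; triplicates.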

[2] = Cytotoxicity against HEK293T cells at 50 ug/ml after 72 hrs by MTT assay; format: cell-based, HEK-293T; conditions: human, read-out: INH
Procedure, shortened: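 HEK-293T human embryonic kidney cells exposed to compound at 50 µg/mL for 72 h; viability by cellular MTT conversion to formazan (non-radioactive cell proliferation kit); reported as percentage inhibition of cells.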

[3] = Selectivity index, ratio of cytotoxicity for HEK293T cells to MIC for Mycobacterium tuberculosis H37Rv; format: toxicity, cell-based, HEK-293T; conditions: human, read-out: Selectivity Index

| SMILES | MIC [1] [µg/mL] | cytotoxicity at 72 h, 50 ug/ml [2] [%] | selectivity ratio [3] |
| --- | --- | --- | --- |
| O=C(Cn1cc(-c2ccsc2)nn1)N1c2ccccc2Sc2ccc(C(F)(F)F)cc21 | 25 (≈ 54.5 µM) | – | – |
| CCCCCCc1cn(CC(=O)N2c3ccccc3Sc3ccc(C(F)(F)F)cc32)nn1 | 6.25 (≈ 13.6 µM) | 25.6 | > 10 |
| O=C(Cn1cc(CCCO)nn1)N1c2ccccc2Sc2ccc(C(F)(F)F)cc21 | 12.5 (≈ 28.8 µM) | – | – |
| O=C(Cn1cc(CCc2ccccc2)nn1)N1c2ccccc2Sc2ccc(C(F)(F)F)cc21 | 25 (≈ 52 µM) | – | – |
| O=C(Cn1cc(C2(O)CCCC2)nn1)N1c2ccccc2Sc2ccc(C(F)(F)F)cc21 | 12.5 (≈ 27.1 µM) | – | – |
| O=C(Cn1cc(C2(O)CCCCC2)nn1)N1c2ccccc2Sc2ccc(C(F)(F)F)cc21 | 25 (≈ 52.7 µM) | – | – |
| O=C(Cn1cc(-c2ccccc2)nn1)N1c2ccccc2Sc2ccc(C(F)(F)F)cc21 | 12.5 (≈ 27.6 µM) | – | – |
| Cc1cccc(-c2cn(CC(=O)N3c4ccccc4Sc4ccc(C(F)(F)F)cc43)nn2)c1 | 25 (≈ 53.6 µM) | – | – |
| Cc1ccc(-c2cn(CC(=O)N3c4ccccc4Sc4ccc(C(F)(F)F)cc43)nn2)cc1 | 25 (≈ 53.6 µM) | – | – |
| CC(C)(C)c1ccc(-c2cn(CC(=O)N3c4ccccc4Sc4ccc(C(F)(F)F)cc43)nn2)cc1 | 25 (≈ 49.2 µM) | – | – |
| COc1cccc(-c2cn(CC(=O)N3c4ccccc4Sc4ccc(C(F)(F)F)cc43)nn2)c1 | 6.25 (≈ 13 µM) | 34.6 | > 10 |
| COc1ccc(-c2cn(CC(=O)N3c4ccccc4Sc4ccc(C(F)(F)F)cc43)nn2)c(C)c1 | 12.5 (≈ 25.2 µM) | – | – |
| O=C(Cn1cc(-c2ccc([N+](=O)[O-])cc2)nn1)N1c2ccccc2Sc2ccc(C(F)(F)F)cc21 | 25 (≈ 50.3 µM) | – | – |
| O=C(Cn1cc(-c2ccc(F)cc2F)nn1)N1c2ccccc2Sc2ccc(C(F)(F)F)cc21 | 6.25 (≈ 12.8 µM) | 30.6 | > 10 |
| O=C(Cn1cc(-c2ccc(Cl)c(Cl)c2)nn1)N1c2ccccc2Sc2ccc(C(F)(F)F)cc21 | ≤ 25 | – | – |
| CCCCCc1ccc(-c2cn(CC(=O)N3c4ccccc4Sc4ccc(C(F)(F)F)cc43)nn2)cc1 | ≤ 25 | – | – |
| O=C(Cn1cc(-c2ccc(-c3ccccc3)cc2)nn1)N1c2ccccc2Sc2ccc(C(F)(F)F)cc21 | 25 (≈ 47.3 µM) | – | – |
| CC(=O)c1ccc(C)cc1OCc1cn(CC(=O)N2c3ccccc3Sc3ccc(C(F)(F)F)cc32)nn1 | 25 (≈ 46.4 µM) | – | – |
| COc1ccc2cc(-c3cn(CC(=O)N4c5ccccc5Sc5ccc(C(F)(F)F)cc54)nn3)ccc2c1 | 25 (≈ 46.9 µM) | – | – |
| O=C(Cn1cc(-c2cc3ccccc3c3ccccc23)nn1)N1c2ccccc2Sc2ccc(C(F)(F)F)cc21 | 12.5 (≈ 22.6 µM) | – | – |
| CCCCc1cn(CC(=O)N2c3ccccc3Sc3ccc(C(F)(F)F)cc32)nn1 | 25 (≈ 57.8 µM) | – | – |
| CCCCCc1cn(CC(=O)N2c3ccccc3Sc3ccc(C(F)(F)F)cc32)nn1 | 12.5 (≈ 28 µM) | – | – |
| CC[C@@H](CO)NCCN[C@@H](CC)CO [ETHAMBUTOL] | 3.13 (≈ 15.3 µM) | – | – |
| NNC(=O)c1ccncc1 [ISONIAZID] | 0.1 (≈ 0.729 µM) | – | – |
| NC(=O)c1cnccn1 [PYRAZINAMIDE] | 50 (≈ 406 µM) | – | – |

Reference: ChEMBL document CHEMBL3098070, “Rational design, synthesis and antitubercular evaluation of novel 2-(trifluoromethyl)phenothiazine-[1,2,3]triazole hybrids” (Bioorg Med Chem Lett, 2014)
